Data from ChEMBL document CHEMBL1240364, “Ex vivo comparison of microbicide efficacies for preventing HIV-1 genomic integration in intraepithelial vaginal cells” (Antimicrob Agents Chemother, 2010).

Columns and labels:
[1] = system: Human immunodeficiency virus 1; experiment: Antiviral activity against HIV1 JRCSF infected in human vaginal intraepithelial cells assessed as decrease in viral genomic integration at 30 uM by multiplex PCR assay; format: functional, JRCSF ISOLATE; parameters: scale not given: the % may be the effect or the level left
Method in brief: (§1)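 EDTA-separated vaginal epithelial sheets, calcium-replenished, pretreated 1 h with a single compound concentration, then spinoculated with 100 ng/ml Gag p24 HIV-1JRCSF (2 h, 1,200 × g) and cultured 48 h at 37°C. Integrated DNA measured by Alu-LTR nested real-time PCR against an ACH-2 standard curve, with β-actin normalization run either in separate wells (singleplex) or in the same wells (multiplex). Quadruplicate PCRs; integration relative to untreated infection.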

[2] = system: Human immunodeficiency virus 1; experiment: Antiviral activity against HIV1 isolate M1 infected in human vaginal intraepithelial cells assessed as decrease in viral genomic integration at 1 uM after 48 hrs by multiplex PCR assay; format: functional; parameters: scale not given: the % may be the effect or the level left
Method in brief: (§2)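 Vaginal epithelial sheets from two donors, EDTA-isolated and calcium-replenished, were preincubated with compound and then spinoculated with 100 ng/ml Gag p24 of primary mucosal isolate HIV-1M1 for 2 h at 1,200 × g. After 48 h culture, integration was measured by multiplex Alu-LTR/β-actin nested real-time PCR and expressed relative to untreated infection.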

[3] = system: Human immunodeficiency virus 1; experiment: Antiviral activity against HIV1 JRCSF infected in human vaginal epithelium assessed as inhibition of viral genomic integration by titration assay; format: functional; details: for IC50: Human immunodeficiency virus 1, JRCSF ISOLATE; for Activity: JRCSF ISOLATE
Method in brief: (§3)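 Vaginal epithelial sheets separated from stroma with 5 mM EDTA overnight at 4°C, replenished 1 h with 5 mM CaCl2. Pretreated with compound titrations for 1 h, then spinoculated with 100 ng/ml Gag p24 HIV-1JRCSF for 2 h at 1,200 × g. Sheets washed and cultured 2–3 days at 37°C. Emigrated cells and sheets pooled; Alu-LTR nested real-time PCR run in quadruplicate. Integration expressed relative to untreated infection; IC50 by nonlinear regression.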

[4] = system: Human immunodeficiency virus 1; experiment: Antiviral activity against HIV1 JRCSF infected in human vaginal intraepithelial cells assessed as viral genomic integration relative to control at 30 uM by singleplex PCR assay; details: Human immunodeficiency virus 1, JRCSF ISOLATE
[5] = system: Human immunodeficiency virus 1; experiment: Antiviral activity against HIV1 JRCSF infected in human vaginal intraepithelial cells assessed as decrease in viral genomic integration at 0.223 uM by multiplex PCR assay; format: functional, JRCSF ISOLATE; parameters: scale not given: the % may be the effect or the level left; method in brief: as §1
[6] = system: Human immunodeficiency virus 1; experiment: Antiviral activity against HIV1 isolate M1 infected in human vaginal intraepithelial cells assessed as decrease in viral genomic integration at 0.223 uM after 48 hrs by multiplex PCR assay; format: functional; parameters: scale not given: the % may be the effect or the level left; method in brief: as §2
[7] = system: Human immunodeficiency virus 1; experiment: Antiviral activity against HIV1 JRCSF infected in human vaginal epithelium leukocytes assessed as inhibition of viral genomic integration by titration assay; format: functional, cell-based; details: JRCSF ISOLATE; method in brief: as §3
[8] = system: Human immunodeficiency virus 1; experiment: Antiviral activity against HIV1 JRCSF infected in PHA-activated human T cells assessed as inhibition of viral genomic integration by titration assay; format: functional, cell-based; details: T-cell
Method in brief: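 PBMC from two blood donors activated 2 days with 0.4 μg/ml PHA; 100,000 lymphoblasts per well pretreated in duplicate with a concentration series for 1 h at room temperature, infected with 200 ng/ml Gag p24 HIV-1JRCSF for 2 h, washed, cultured 48 h at 37°C in medium with 50 U/ml IL-2. Integrated DNA measured by Alu-LTR nested real-time PCR; IC50 from nonlinear regression.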

[9] = system: Human immunodeficiency virus 1; experiment: Antiviral activity against HIV1 JRCSF infected in human intraepithelial leukocytes assessed as decrease viral integration at 0.5 ug/ml by titration assay; format: functional, JRCSF ISOLATE; parameters: scale not given: the % may be the effect or the level left; method in brief: as §3
[10] = system: Human immunodeficiency virus 1; experiment: Antiviral activity against HIV1 JRCSF infected in human intraepithelial leukocytes assessed as decrease viral integration at 0.1 ug/ml by titration assay; format: functional, JRCSF ISOLATE; parameters: scale not given: the % may be the effect or the level left; method in brief: as §3
[11] = system: Human immunodeficiency virus 1; experiment: Antiviral activity against HIV1 JRCSF infected in human vaginal epithelium mucosa assessed as decrease viral integration at 10 ng/ml by titration assay; format: functional; details: Human immunodeficiency virus 1, JRCSF ISOLATE; method in brief: as §3
[12] = system: Human immunodeficiency virus 1; experiment: Antiviral activity against HIV1 JRCSF infected in human vaginal intraepithelial cells assessed as viral genomic integration relative to control at 0.223 uM by singleplex PCR assay; details: Human immunodeficiency virus 1, JRCSF ISOLATE
[13] = system: Human immunodeficiency virus 1; experiment: Antiviral activity against HIV1 JRCSF infected in human vaginal intraepithelial cells assessed as decrease in viral genomic integration at 1 uM by singleplex PCR assay; format: functional, JRCSF ISOLATE; parameters: scale not given: the % may be the effect or the level left; method in brief: as §1
[14] = system: Human immunodeficiency virus 1; experiment: Antiviral activity against HIV1 JRCSF infected in human vaginal intraepithelial cells assessed as viral genomic integration relative to control at 1 uM by singleplex PCR assay; details: Human immunodeficiency virus 1, JRCSF ISOLATE

Cc1ccc(-c2ccc3c(c2)C=C(C(=O)Nc2ccc(C[N+](C)(C)C4CCOCC4)cc2)CCC3)cc1.[Cl-]
Activity [1]: 8.6%
Activity [2]: <2%
IC50 [3]: 5.84 nM
Activity [3]: Dose-dependent effect
level, % of control at 30 µM [4]: 10%

enfuvirtide
Activity [5]: 6%
Activity [6]: <2%
Activity [7]: Dose-dependent effect
IC50 ([8]; Human immunodeficiency virus 1, JRCSF ISOLATE): 7.57 nM
Activity ([8]; JRCSF ISOLATE): Dose-dependent effect
Activity [9]: 30.4%
Activity [10]: 1.92%
inhibition at 0.01 µg/mL [11]: > 80%
level, % of control at 0.223 µM [12]: 8%

[N-]=[N+]=NCc1cccc(C(=O)/C=C(\O)C(=O)O)c1
Activity [13]: 8.4%
IC50 [3]: 190 nM
Activity [3]: Dose-dependent effect

c1cc(CN2CCCNCCNCCCNCC2)ccc1CN1CCCNCCNCCCNCC1 [PLERIXAFOR]
Activity [2]: 117%
level, % of control at 1 µM [14]: 177%
